Source: ChEMBL document CHEMBL1141501, “Identification of a potent new chemotype for the selective inhibition of PDE4” (Bioorg Med Chem Lett, 2008)
The source made the active and inactive calls. No cut-off for these calls is given here.

target: Phosphodiesterase 4 (Homo sapiens, UniProt P27815+Q08499+Q07343+Q08493); experiment: Inhibition of human PDE4A1A by IMAP technology; assay type: protein assay
Outline: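 Human PDE4A1A at 0.05 ng/μl final, in 10 mM Tris pH 7.2 with 0.1% BSA, 10 mM MgCl2, 1 mM DTT and 0.05% NaN3. Compound pin-transferred, then 5 min at RT before adding 100 nM cAMP (final). After 40 min at RT, IMAP binding reagent was added and incubated 1–4 h at RT.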

Row | Structure (SMILES) | IC50 [µM]
1 | COc1ccc(-c2nnc3n2N=C(c2cccc(OC)c2)CS3)cc1 | 8.4
2 | COc1ccc(-c2nnc3n2N=C(c2c(OC)cccc2OC)CS3)cc1OC | 14.1
3 | COc1ccc(-c2nnc3n2N=C(c2ccc(OC)c(OC)c2)CS3)c(OC)c1 | 0.079
4 | COc1cc(OC)cc(-c2nnc3n2N=C(c2ccc(OC)c(OC)c2)CS3)c1 | 0.05
5 | COc1ccc(C2=Nn3c(nnc3-c3cccc(OC)c3OC)SC2)c(OC)c1 | > 20
6 | COc1ccc(C2=Nn3c(nnc3-c3ccccc3OC)SC2)cc1 | > 20
7 | COc1ccccc1C1=Nn2c(nnc2-c2cccc(OC)c2OC)SC1 | > 20
8 | COc1cc(OC)cc(-c2nnc3n2N=C(c2ccc(OC)cc2OC)CS3)c1 | > 20
9 | COc1cccc(C2=Nn3c(nnc3-c3cc(OC)cc(OC)c3)SC2)c1 | 13.4
10 | COc1ccc(-c2nnc3n2N=C(c2cc(OC)ccc2OC)CS3)c(OC)c1 | 5.3
11 | COc1ccc(-c2nnc3n2N=C(c2ccccc2OC)CS3)cc1OC | 8.9
12 | COc1ccc(C2=Nn3c(nnc3-c3ccc(OC)cc3)SC2)cc1 | 8.4
13 | COc1ccc(C2=Nn3c(nnc3-c3cc(OC)cc(OC)c3)SC2)cc1 | 9.5
14 | COc1ccc(-c2nnc3n2N=C(c2c(OC)cccc2OC)CS3)c(OC)c1 | > 20
15 | COc1cccc(-c2nnc3n2N=C(c2ccc(OC)cc2OC)CS3)c1 | 14.1
16 | COc1ccc(-c2nnc3n2N=C(c2ccccc2OC)CS3)cc1 | 14.1
17 | CCOc1ccccc1-c1nnc2n1N=C(c1ccc(OC)cc1)CS2 | 4.5
18 | COc1cc(OC)cc(-c2nnc3n2N=C(c2ccccc2OC)CS3)c1 | 13.4
19 | COc1ccc(OC)c(C2=Nn3c(nnc3-c3cc(OC)ccc3OC)SC2)c1 | 11.9
20 | COc1ccc(C2=Nn3c(nnc3-c3ccc(OC)c(OC)c3)SC2)cc1OC | 0.177
21 | COc1ccc(C2=Nn3c(nnc3-c3ccc(OC)cc3OC)SC2)c(OC)c1 | > 20
22 | COc1ccc(C2=Nn3c(nnc3-c3cccc(OC)c3)SC2)cc1 | 12.6
23 | COc1ccc(C2=Nn3c(nnc3-c3ccccc3C)SC2)c(OC)c1 | > 20
24 | COc1ccc(C2=Nn3c(nnc3-c3cccc(OC)c3OC)SC2)cc1 | > 20

Row | Structure (SMILES) | IC50 [µM]
25 | COc1ccc(OC)c(C2=Nn3c(nnc3-c3ccccc3OC)SC2)c1 | 8.9
26 | COc1cccc(-c2nnc3n2N=C(c2ccc(OC)c(OC)c2)CS3)c1 | 0.126
27 | COc1ccc(-c2nnc3n2N=C(c2ccccc2OC)CS3)c(OC)c1 | 19.7
28 | COc1ccccc1C1=Nn2c(nnc2-c2ccccc2OC)SC1 | 20
29 | COc1ccc(C2=Nn3c(nnc3-c3cc(OC)ccc3OC)SC2)c(OC)c1 | 7.5
30 | COc1cccc(-c2nnc3n2N=C(c2c(OC)cccc2OC)CS3)c1OC | > 20
31 | COc1ccc(C2=Nn3c(nnc3-c3ccccc3C)SC2)cc1 | 12.5
32 | COc1cc(OC)cc(-c2nnc3n2N=C(c2cc(OC)ccc2OC)CS3)c1 | 12.7
33 | COc1ccccc1-c1nnc2n1N=C(c1c(OC)cccc1OC)CS2 | > 20
34 | COc1ccc(-c2nnc3n2N=C(c2ccc(OC)cc2OC)CS3)cc1 | 13.4
35 | COc1cccc(C2=Nn3c(nnc3-c3ccc(OC)cc3OC)SC2)c1 | 13.4
36 | COc1cc(OC)cc(-c2nnc3n2N=C(c2c(OC)cccc2OC)CS3)c1 | 19.6
37 | COc1ccc(C2=Nn3c(nnc3-c3ccc(OC)c(OC)c3)SC2)c(OC)c1 | 6.7
38 | COc1ccc(OC)c(C2=Nn3c(nnc3-c3ccc(OC)c(OC)c3)SC2)c1 | 6.9
39 | COc1cccc(-c2nnc3n2N=C(c2cc(OC)ccc2OC)CS3)c1 | 12.6
40 | COc1ccc(OC)c(-c2nnc3n2N=C(c2c(OC)cccc2OC)CS3)c1 | > 20
41 | COc1ccc(-c2nnc3n2N=C(c2cc(OC)ccc2OC)CS3)cc1 | 10.1
42 | COc1cccc(C2=Nn3c(nnc3-c3ccccc3O)SC2)c1 | 14.1
43 | COc1ccc(OC)c(-c2nnc3n2N=C(c2ccccc2OC)CS3)c1 | 19.6
44 | COc1ccccc1C1=Nn2c(nnc2-c2ccccc2C)SC1 | 14.1
45 | COc1cccc(C2=Nn3c(nnc3-c3cc(OC)ccc3OC)SC2)c1 | 8
46 | COc1ccc(OC)c(C2=Nn3c(nnc3-c3ccccc3C)SC2)c1 | 6.3
47 | COc1ccc(C2=Nn3c(nnc3-c3cc(OC)ccc3OC)SC2)cc1 | 1.7
48 | CCOc1ccccc1-c1nnc2n1N=C(c1ccccc1OC)CS2 | > 20

Row | Structure (SMILES) | IC50 [µM]
49 | COc1cccc(C2=Nn3c(nnc3-c3ccccc3C)SC2)c1 | 3.2
50 | COc1cccc(C2=Nn3c(nnc3-c3ccc(OC)c(OC)c3)SC2)c1 | 9
51 | COc1ccc(C2=Nn3c(nnc3-c3ccccc3O)SC2)cc1 | 8.4
52 | COc1cccc(OC)c1C1=Nn2c(nnc2-c2ccccc2O)SC1 | > 20
53 | COc1cccc(-c2nnc3n2N=C(c2c(OC)cccc2OC)CS3)c1 | > 20
54 | CCOc1ccccc1-c1nnc2n1N=C(c1c(OC)cccc1OC)CS2 | > 20
55 | COc1ccc(OC)c(C2=Nn3c(nnc3-c3cccc(OC)c3OC)SC2)c1 | 11.9
56 | CCOc1ccccc1-c1nnc2n1N=C(c1cc(OC)ccc1OC)CS2 | 13.4
57 | COc1ccc(C2=Nn3c(nnc3-c3ccc(OC)c(OC)c3)SC2)cc1 | 7.5
58 | CCOc1ccccc1-c1nnc2n1N=C(c1cccc(OC)c1)CS2 | 11.2
59 | CCOc1ccccc1-c1nnc2n1N=C(c1ccc(OC)cc1OC)CS2 | > 20
60 | COc1ccc(C2=Nn3c(nnc3-c3ccc(OC)cc3OC)SC2)cc1 | > 20
61 | COc1cccc(-c2nnc3n2N=C(c2ccccc2OC)CS3)c1 | 13.4
62 | COc1cccc(C2=Nn3c(nnc3-c3cccc(OC)c3)SC2)c1 | 12.6
63 | COc1ccccc1C1=Nn2c(nnc2-c2ccccc2O)SC1 | > 20
64 | COc1ccc(C2=Nn3c(nnc3-c3ccccc3O)SC2)c(OC)c1 | > 20
65 | COc1ccc(-c2nnc3n2N=C(c2c(OC)cccc2OC)CS3)cc1 | 19.7
66 | COc1cccc(OC)c1C1=Nn2c(nnc2-c2ccccc2C)SC1 | 14.1
67 | COc1cccc(C2=Nn3c(nnc3-c3ccccc3OC)SC2)c1 | 12
68 | COc1ccc(C2=Nn3c(nnc3-c3ccccc3OC)SC2)c(OC)c1 | 15
69 | COc1cccc(C2=Nn3c(nnc3-c3cccc(OC)c3OC)SC2)c1 | > 20
70 | COc1ccc(OC)c(C2=Nn3c(nnc3-c3ccccc3O)SC2)c1 | > 20
71 | COc1ccc(-c2nnc3n2N=C(c2ccc(OC)c(OC)c2)CS3)cc1 | 0.0889

target: Dual specificity calcium/calmodulin-dependent 3',5'-cyclic nucleotide phosphodiesterase 1A (Homo sapiens, UniProt P54750); experiment: Inhibition of PDE1A
Sequence (P54750 whole entry): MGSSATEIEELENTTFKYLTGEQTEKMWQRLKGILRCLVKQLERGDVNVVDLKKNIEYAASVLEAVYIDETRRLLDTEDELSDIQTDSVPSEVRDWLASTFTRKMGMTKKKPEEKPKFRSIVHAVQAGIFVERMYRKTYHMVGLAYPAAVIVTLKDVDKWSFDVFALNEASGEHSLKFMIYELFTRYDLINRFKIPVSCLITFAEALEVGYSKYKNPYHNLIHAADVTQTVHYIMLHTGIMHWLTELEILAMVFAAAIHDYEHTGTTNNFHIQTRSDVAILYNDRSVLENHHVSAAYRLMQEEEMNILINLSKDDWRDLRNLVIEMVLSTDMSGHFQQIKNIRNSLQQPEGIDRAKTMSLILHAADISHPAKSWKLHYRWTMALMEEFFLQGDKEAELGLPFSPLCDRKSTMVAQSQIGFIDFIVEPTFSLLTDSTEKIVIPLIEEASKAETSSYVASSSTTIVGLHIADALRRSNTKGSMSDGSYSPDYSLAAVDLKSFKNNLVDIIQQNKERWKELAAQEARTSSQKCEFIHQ

Row | Structure (SMILES) | IC50 [µM]
72 | COc1ccc(C2CNC(=O)C2)cc1OC1CCCC1 (configuration not stated) [ROLIPRAM] | > 50
73 | COc1ccc(C2=Nn3c(nnc3-c3ccccc3OC)SC2)cc1OC | > 50

target: Dual specificity calcium/calmodulin-dependent 3',5'-cyclic nucleotide phosphodiesterase 1B (Homo sapiens, UniProt Q01064); experiment: Inhibition of PDE1B
Sequence (Q01064 whole entry): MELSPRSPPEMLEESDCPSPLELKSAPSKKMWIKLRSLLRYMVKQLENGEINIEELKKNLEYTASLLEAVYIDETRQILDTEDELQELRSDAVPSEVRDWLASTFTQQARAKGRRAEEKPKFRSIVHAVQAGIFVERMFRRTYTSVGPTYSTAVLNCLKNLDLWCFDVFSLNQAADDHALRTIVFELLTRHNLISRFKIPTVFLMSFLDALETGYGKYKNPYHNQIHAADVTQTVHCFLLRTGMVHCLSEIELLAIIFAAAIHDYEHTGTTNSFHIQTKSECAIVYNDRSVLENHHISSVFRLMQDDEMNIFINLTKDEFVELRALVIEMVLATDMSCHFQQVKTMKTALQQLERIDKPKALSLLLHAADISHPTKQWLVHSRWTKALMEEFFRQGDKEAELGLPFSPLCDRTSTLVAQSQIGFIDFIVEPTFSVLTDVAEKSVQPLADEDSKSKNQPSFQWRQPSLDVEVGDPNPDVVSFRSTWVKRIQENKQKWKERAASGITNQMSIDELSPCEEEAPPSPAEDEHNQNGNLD

Row | Structure (SMILES) | Activity | IC50 [µM]
74 | COc1ccc(C2CNC(=O)C2)cc1OC1CCCC1 (configuration not stated) [ROLIPRAM] | inactive | 
75 | COc1ccc(C2=Nn3c(nnc3-c3ccccc3OC)SC2)cc1OC |  | > 50

target: cGMP-inhibited 3',5'-cyclic phosphodiesterase 3A (Homo sapiens, UniProt Q14432); experiment: Inhibition of PDE3A
Sequence (Q14432 whole entry): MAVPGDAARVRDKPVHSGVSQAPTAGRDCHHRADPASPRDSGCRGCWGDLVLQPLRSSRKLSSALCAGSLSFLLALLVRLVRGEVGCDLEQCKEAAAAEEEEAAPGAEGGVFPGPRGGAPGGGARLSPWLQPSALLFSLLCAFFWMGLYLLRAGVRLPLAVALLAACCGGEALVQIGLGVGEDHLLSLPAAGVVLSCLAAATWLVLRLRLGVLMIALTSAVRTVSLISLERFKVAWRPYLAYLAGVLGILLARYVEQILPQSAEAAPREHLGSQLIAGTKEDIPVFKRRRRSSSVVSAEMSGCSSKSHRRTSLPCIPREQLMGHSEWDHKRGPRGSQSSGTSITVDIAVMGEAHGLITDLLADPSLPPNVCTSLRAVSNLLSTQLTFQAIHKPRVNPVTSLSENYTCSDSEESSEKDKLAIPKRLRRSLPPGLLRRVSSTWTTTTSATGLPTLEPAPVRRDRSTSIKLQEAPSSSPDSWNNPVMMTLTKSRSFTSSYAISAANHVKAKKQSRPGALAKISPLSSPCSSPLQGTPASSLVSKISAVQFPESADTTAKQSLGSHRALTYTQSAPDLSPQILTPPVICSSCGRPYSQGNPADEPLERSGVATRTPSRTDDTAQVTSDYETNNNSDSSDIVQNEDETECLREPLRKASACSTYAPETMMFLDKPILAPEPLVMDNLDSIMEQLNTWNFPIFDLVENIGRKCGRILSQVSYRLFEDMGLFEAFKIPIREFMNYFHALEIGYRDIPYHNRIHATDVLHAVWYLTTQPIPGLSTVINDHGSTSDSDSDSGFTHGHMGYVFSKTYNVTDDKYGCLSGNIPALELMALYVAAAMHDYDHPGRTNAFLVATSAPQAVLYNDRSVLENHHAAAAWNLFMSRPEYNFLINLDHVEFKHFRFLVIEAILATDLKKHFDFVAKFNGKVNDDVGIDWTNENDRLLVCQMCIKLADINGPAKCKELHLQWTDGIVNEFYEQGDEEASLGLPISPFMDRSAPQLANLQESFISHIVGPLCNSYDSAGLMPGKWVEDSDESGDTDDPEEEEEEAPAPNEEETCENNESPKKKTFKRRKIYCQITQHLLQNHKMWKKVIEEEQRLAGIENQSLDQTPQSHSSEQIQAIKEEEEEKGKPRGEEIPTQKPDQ

Row | Structure (SMILES) | Activity | IC50 [µM]
76 | COc1ccc(C2CNC(=O)C2)cc1OC1CCCC1 (configuration not stated) [ROLIPRAM] | inactive | 
77 | COc1ccc(C2=Nn3c(nnc3-c3ccccc3OC)SC2)cc1OC |  | > 50

target: High affinity 3',5'-cyclic-AMP phosphodiesterase 7A (Homo sapiens) (UniProt Q13946); experiment: Inhibition of PDE7A
Sequence (Q13946 whole entry): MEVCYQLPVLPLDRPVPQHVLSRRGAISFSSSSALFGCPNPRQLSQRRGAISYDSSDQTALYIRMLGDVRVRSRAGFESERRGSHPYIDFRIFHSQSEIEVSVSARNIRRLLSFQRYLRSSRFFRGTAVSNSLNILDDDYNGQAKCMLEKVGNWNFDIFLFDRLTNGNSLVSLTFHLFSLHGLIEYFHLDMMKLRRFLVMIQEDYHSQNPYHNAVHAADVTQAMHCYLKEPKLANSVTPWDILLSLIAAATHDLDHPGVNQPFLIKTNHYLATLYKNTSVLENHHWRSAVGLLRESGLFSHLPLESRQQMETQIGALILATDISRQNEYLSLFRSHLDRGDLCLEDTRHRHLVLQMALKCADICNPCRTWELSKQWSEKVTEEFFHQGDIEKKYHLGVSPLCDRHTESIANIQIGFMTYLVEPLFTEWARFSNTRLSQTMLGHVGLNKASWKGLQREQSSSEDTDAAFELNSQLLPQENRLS

Row | Structure (SMILES) | Activity
78 | COc1ccc(C2CNC(=O)C2)cc1OC1CCCC1 (configuration not stated) [ROLIPRAM] | inactive
79 | COc1ccc(C2=Nn3c(nnc3-c3ccccc3OC)SC2)cc1OC | inactive

target: 3',5'-cyclic-AMP phosphodiesterase 7B (Homo sapiens) (UniProt Q9NP56); experiment: Inhibition of PDE7B
Sequence (Q9NP56 whole entry): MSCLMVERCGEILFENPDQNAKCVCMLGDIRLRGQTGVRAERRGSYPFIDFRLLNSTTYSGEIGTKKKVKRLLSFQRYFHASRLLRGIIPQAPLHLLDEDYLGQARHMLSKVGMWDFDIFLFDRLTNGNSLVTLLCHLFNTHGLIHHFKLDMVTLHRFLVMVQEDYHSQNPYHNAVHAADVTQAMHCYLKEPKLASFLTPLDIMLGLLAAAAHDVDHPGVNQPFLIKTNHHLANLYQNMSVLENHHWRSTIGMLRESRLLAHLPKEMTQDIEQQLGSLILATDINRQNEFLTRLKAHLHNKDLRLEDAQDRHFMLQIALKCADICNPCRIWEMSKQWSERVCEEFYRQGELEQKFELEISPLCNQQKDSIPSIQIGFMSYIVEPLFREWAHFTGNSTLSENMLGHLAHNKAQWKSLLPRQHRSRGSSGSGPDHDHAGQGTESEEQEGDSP

Row | Structure (SMILES) | Activity
80 | COc1ccc(C2CNC(=O)C2)cc1OC1CCCC1 (configuration not stated) [ROLIPRAM] | inactive
81 | COc1ccc(C2=Nn3c(nnc3-c3ccccc3OC)SC2)cc1OC | inactive

target: High affinity cGMP-specific 3',5'-cyclic phosphodiesterase 9A (Homo sapiens) (UniProt O76083); experiment: Inhibition of PDE9A
Sequence (O76083 whole entry): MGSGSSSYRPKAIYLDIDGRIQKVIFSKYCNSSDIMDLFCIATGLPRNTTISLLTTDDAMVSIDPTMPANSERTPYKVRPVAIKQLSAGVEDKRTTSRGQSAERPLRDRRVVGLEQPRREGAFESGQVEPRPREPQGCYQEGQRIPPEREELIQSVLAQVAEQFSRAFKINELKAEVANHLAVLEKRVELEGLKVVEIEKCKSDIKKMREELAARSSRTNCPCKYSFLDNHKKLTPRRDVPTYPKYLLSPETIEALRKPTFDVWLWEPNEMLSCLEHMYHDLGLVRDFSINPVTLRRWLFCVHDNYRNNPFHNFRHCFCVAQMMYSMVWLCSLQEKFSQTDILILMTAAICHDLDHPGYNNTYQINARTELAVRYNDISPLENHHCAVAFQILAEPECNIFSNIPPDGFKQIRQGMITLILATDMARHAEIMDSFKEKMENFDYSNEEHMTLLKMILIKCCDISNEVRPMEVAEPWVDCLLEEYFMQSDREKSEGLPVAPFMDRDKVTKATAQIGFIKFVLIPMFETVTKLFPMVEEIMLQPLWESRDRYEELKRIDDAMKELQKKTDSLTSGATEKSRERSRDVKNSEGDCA

Row | Structure (SMILES) | Activity
82 | COc1ccc(C2CNC(=O)C2)cc1OC1CCCC1 (configuration not stated) [ROLIPRAM] | inactive
83 | COc1ccc(C2=Nn3c(nnc3-c3ccccc3OC)SC2)cc1OC | inactive

target: cAMP and cAMP-inhibited cGMP 3',5'-cyclic phosphodiesterase 10A (Homo sapiens, UniProt Q9Y233); experiment: Inhibition of PDE10A
Sequence (Q9Y233 whole entry): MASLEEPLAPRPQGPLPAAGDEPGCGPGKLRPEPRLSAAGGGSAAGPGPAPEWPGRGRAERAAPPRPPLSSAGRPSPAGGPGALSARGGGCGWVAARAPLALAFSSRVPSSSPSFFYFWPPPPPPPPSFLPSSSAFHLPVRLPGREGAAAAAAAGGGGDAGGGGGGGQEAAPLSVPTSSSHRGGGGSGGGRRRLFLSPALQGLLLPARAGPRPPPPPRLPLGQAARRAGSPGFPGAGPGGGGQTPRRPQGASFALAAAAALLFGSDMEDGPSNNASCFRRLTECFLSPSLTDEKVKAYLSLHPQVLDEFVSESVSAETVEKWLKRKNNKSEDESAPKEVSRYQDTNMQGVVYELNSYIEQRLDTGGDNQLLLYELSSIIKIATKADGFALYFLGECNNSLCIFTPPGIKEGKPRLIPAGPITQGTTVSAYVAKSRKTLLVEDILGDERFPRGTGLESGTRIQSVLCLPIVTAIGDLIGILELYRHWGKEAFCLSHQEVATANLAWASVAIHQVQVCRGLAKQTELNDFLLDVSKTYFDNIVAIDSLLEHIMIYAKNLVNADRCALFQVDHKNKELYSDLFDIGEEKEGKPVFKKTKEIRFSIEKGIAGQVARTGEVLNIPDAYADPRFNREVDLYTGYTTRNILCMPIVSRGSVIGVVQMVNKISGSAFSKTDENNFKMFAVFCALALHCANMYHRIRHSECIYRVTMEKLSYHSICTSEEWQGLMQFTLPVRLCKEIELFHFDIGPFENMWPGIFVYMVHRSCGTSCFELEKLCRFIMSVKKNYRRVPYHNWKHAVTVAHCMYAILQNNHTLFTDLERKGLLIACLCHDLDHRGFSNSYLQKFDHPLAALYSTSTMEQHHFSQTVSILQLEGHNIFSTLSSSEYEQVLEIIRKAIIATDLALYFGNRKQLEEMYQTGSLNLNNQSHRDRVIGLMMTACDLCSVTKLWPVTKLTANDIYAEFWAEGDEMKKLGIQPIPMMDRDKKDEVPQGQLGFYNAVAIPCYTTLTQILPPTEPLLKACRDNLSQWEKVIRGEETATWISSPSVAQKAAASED

Row | Structure (SMILES) | Activity | IC50 [µM]
84 | COc1ccc(C2CNC(=O)C2)cc1OC1CCCC1 (configuration not stated) [ROLIPRAM] | inactive | 
85 | COc1ccc(C2=Nn3c(nnc3-c3ccccc3OC)SC2)cc1OC |  | > 50

target: cGMP-specific 3',5'-cyclic phosphodiesterase (Homo sapiens, UniProt O76074)

Row | Structure (SMILES) | IC50 [µM]
86 | COc1ccc(C2=Nn3c(nnc3-c3ccccc3OC)SC2)cc1OC | > 50

target: Dual 3',5'-cyclic-AMP and -GMP phosphodiesterase 11A (Homo sapiens, UniProt Q9HCR9)

Row | Structure (SMILES) | IC50 [µM]
87 | COc1ccc(C2=Nn3c(nnc3-c3ccccc3OC)SC2)cc1OC | > 50
